Results from ChEMBL document CHEMBL1127668, “Antagonist, partial agonist, and full agonist imidazo[1,5-a]quinoxaline amides and carbamates acting through the GABAA/benzodiazepine receptor” (J Med Chem, 1994).
Values joined by “and” are separate entries in the source; they are usually repeats but may differ in a detail not shown here. Equal entries are not always repeated.

Columns and labels:
[1] = biological target: GABA-A receptor; anion channel; test: Displacement of [3H]- flunitrazepam from rat GABA-A benzodiazepine receptor; type: protein-complex assay
[2] = Displacement of [3H]flunitrazepam from alpha-1-beta-2-gamma-2 GABA-A receptor subunits expressed in Sf9 cell membranes; set-up: species or system Rattus norvegicus
Procedure, shortened: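 Sf-9 membranes from cells infected with baculovirus carrying α1, β2 and γ2 cDNAs, harvested 60 h postinfection. Assay in normal saline with 6 nM [3H]flunitrazepam, 50 µg membrane protein and six test concentrations; 60 min at 4 °C; glass-fiber filtration, four cold washes, scintillation counting.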

Rattus norvegicus [3] = test: The compound was tested for antagonistic activity against metrazole induced convulsions in rats, after ip administration; type: functional
Rattus norvegicus [4] = species: Rattus norvegicus; test: Chloride ion influx in rat cerebrocortical membranes; type: functional
[5] = Displacement of [3H]-Ro- 15-4513 from alpha-1-beta-2-gamma-2 GABA-A receptor subunits expressed in Sf9 cell membranes; set-up: species or system Rattus norvegicus
[6] = biological target: T1, GABA-A receptor; anion channel (Rattus norvegicus) (UniProt O09028+P15431+P18506+P18508+P19969+P20236+P23574+P23576+P28471+P28473+P30191+P62813+P63079+P63138+Q91ZM7+Q9ES14); test: Shift in the affinity of [35S]TBPS for the chloride channel of GABAA receptor complex in the presence and absence of compound; type: protein-complex assay
Rattus norvegicus [7] = test: The compound was tested for antagonistic activity against metrazole induced convulsions in rats after ip administration; type: functional
[8] = biological target: T1, GABA-A receptor; anion channel (Rattus norvegicus); test: Inhibition of [35S]TBPS binding to GABA-A receptor complex; type: protein-complex assay
[9] = biological target: GABA A receptor alpha-6/beta-2/gamma-2 (Homo sapiens, UniProt P18507+P47870+Q16445); test: Displacement of [3H]-Ro- 15-4513 from alpha-6-beta-2-gamma-2 GABA-A receptor subunits expressed in Sf9 cell membranes
GABA A receptor alpha-6/beta-2/gamma-2, sequence (P47870 whole entry): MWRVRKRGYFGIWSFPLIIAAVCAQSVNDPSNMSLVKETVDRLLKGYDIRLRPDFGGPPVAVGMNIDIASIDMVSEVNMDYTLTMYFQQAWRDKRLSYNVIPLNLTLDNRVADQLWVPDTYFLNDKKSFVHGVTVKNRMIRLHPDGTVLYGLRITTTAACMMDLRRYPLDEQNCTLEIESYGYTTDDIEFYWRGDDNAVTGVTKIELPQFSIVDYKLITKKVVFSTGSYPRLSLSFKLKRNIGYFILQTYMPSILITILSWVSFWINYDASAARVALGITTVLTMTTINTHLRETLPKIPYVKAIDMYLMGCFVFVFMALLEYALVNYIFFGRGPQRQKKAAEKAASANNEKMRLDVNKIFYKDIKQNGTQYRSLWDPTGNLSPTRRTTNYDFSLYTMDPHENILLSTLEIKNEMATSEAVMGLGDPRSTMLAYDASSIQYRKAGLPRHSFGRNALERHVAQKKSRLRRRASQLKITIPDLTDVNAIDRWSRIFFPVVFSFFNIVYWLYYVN
GABA A receptor alpha-6/beta-2/gamma-2, sequence (P18507 whole entry): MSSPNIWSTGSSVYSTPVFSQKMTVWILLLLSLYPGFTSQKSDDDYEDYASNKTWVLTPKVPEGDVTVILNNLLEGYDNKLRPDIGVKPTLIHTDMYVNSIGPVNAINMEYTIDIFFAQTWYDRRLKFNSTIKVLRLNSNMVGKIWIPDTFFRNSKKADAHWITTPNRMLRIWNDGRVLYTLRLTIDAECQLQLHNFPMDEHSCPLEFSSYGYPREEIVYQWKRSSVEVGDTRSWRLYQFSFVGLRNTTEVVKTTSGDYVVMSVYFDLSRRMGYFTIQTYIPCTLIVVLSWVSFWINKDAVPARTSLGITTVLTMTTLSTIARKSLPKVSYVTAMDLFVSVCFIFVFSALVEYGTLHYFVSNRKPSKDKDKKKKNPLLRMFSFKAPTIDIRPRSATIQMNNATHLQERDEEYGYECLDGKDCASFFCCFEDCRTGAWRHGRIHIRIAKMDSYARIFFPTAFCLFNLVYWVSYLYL
GABA A receptor alpha-6/beta-2/gamma-2, sequence (Q16445 whole entry): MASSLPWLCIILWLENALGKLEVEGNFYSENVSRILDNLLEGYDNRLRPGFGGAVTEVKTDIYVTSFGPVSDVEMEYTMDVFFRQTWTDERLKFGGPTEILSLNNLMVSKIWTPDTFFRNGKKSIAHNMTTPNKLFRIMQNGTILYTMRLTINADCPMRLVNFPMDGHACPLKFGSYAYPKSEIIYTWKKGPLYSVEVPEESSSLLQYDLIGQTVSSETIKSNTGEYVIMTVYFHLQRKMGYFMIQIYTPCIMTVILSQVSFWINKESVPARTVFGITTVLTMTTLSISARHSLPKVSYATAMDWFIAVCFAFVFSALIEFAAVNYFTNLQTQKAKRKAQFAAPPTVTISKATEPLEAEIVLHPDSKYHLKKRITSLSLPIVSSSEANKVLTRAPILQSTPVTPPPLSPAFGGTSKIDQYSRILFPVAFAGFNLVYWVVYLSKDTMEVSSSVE
Procedure, shortened: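 Sf-9 cells infected with baculovirus carrying α6, β2 and γ2 cDNAs, harvested 60 h postinfection; membranes stored at -80 °C in 300 mM sucrose, 5 mM Tris/HCl pH 7.5, 20% glycerol. 50 µg membrane protein with 6 nM [3H]Ro 15-4513 and six test concentrations in normal saline, 60 min at 4 °C; filtered, washed, scintillation counted.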

| SMILES | Ki [1] | Ki [2] | ED50 (Rattus norvegicus [3]) | Chlorine uptake (Rattus norvegicus [4]) | Ki [5] | TBPS shift [6] | ED50 (Rattus norvegicus [7]) | TBPS shift [8] | Ki [9] |
| --- | --- | --- | --- | --- | --- | --- | --- | --- | --- |
| O=C(c1ccccc1)N1Cc2c(-c3noc(C4CC4)n3)ncn2-c2cccc(F)c21 | 0.77 nM | 0.3 nM | 25 mg/kg | 0.9 | 681 nM | 0.87 | – | – | – |
| CC(=O)N1Cc2c(-c3noc(C4CC4)n3)ncn2-c2cccc(F)c21 | – | 0.8 nM | – | – | 107 nM | – | – | – | – |
| Cc1ccc(-c2nc3ccc(C)cn3c2CC(=O)N(C)C)cc1 [ZOLPIDEM] | – | – | – | – | – | – | 4.4 mg/kg | – | – |
| O=C(c1ccccc1Cl)N1Cc2c(-c3noc(C4CC4)n3)ncn2-c2ccccc21 | 1.4 nM | – | – | 0.28 | – | 0 | > 50 mg/kg | – | – |
| CC(C)(C)OC(=O)c1ncn2c1C1CCC(=O)N1c1ccccc1-2 (stereo not given) | 0.76 nM | 0.4 nM | – | – | 13.2 nM | – | > 50 mg/kg | 0.06 | – |
| COC(=O)N1c2ccccc2-n2cnc(-c3noc(C4CC4)n3)c2C1(C)C | 6.8 nM | – | – | 1.18 and 0.4 | – | 1.04 and 0.8 | > 50 mg/kg | – | – |
| CC(=O)N1Cc2c(-c3noc(C4CC4)n3)ncn2-c2ccc(F)cc21 | 0.69 nM | 0.6 nM | – | – | 81 nM | 1.11 | – | – | – |
| CC(=O)N1Cc2c(-c3nc(C4CC4)no3)ncn2-c2ccccc21 | 6.6 nM | – | – | 0.6 | – | 0.7 | 42 mg/kg | – | – |
| O=C1CCC2c3c(-c4noc(C5CC5)n4)ncn3-c3ccccc3N12 (stereo not given) | 0.87 nM | – | – | 0.29 | – | 1.15 | – | – | – |
| O=C(c1ccccc1)N1Cc2c(-c3noc(C4CC4)n3)ncn2-c2ccccc21 | 4.3 nM | 0.3 nM | – | – | 1140 nM | 0.5 | – | – | – |
| CC(=O)N1Cc2c(C(=O)OC(C)(C)C)ncn2-c2ccccc21 | – | – | – | 0 | – | -0.06 | – | – | – |
| CC(=O)N1Cc2c(-c3noc(C4CC4)n3)ncn2-c2ccccc21 | 1.5 nM | 2.7 nM | – | – | 124 nM | 0.9 | 35 mg/kg | – | – |
| CC(C)(C)OC(=O)c1ncn2c1CN(C(=O)c1ccccc1Cl)c1ccccc1-2 | 4 nM | – | – | -0.15 | – | 0.2 | > 50 mg/kg | – | – |
| O=C1CC[C@@H]2c3c(-c4noc(C5CC5)n4)ncn3-c3ccccc3N12 | 0.65 nM | – | – | – | – | 0.9 | 1.9 mg/kg | – | – |
| CC(=O)N1c2ccccc2-n2cnc(-c3noc(C4CC4)n3)c2C1(C)C | 4.8 nM | – | – | – | – | 0.7 | 30 mg/kg | – | – |
| O=C1CC[C@H]2c3c(-c4noc(C5CC5)n4)ncn3-c3ccccc3N12 | 0.62 nM | – | – | – | – | 1.05 | 1.1 mg/kg | – | – |
| CN1C(=O)CN=C(c2ccccc2)c2cc(Cl)ccc21 [DIAZEPAM] | – | – | 0.5 mg/kg | 1 | – | – | – | – | > 7000 nM |
| CCOC(=O)c1ncn2c1CN(C)C(=O)c1cc(N=[N+]=[N-])ccc1-2 [Ro-154513] | – | 15 nM | – | – | – | – | – | – | 5.4 nM |
| CC(C)OC(=O)N1c2ccccc2-n2cnc(-c3noc(C4CC4)n3)c2C1(C)C | 6.7 nM | – | – | 0.7 | – | 1.2 | 3.7 mg/kg | – | – |
| O=C1OCC2c3c(-c4noc(C5CC5)n4)ncn3-c3ccccc3N12 (stereo not given) | 2.4 nM | – | – | 0.5 | – | 0.96 | – | – | – |
| CC(C)(C)OC(=O)N1Cc2c(-c3noc(C4CC4)n3)ncn2-c2ccccc21 | 1.9 nM | – | – | – | – | 2.9 | 0.06 mg/kg | – | – |
| O=C(c1ccccc1)N1Cc2c(-c3noc(C4CC4)n3)ncn2-c2ccc(F)cc21 | 0.58 nM | 0.4 nM | – | 0.67 | > 10000 nM | 0.98 | – | – | – |
| CC(C)(C)OC(=O)c1ncn2c1CN(C(=O)OC(C)(C)C)c1ccccc1-2 | 5.1 nM | – | – | 0.14 | – | 0.45 | – | – | – |
